SR-BI HDL uptake = inhibitors of SR-BI mediated HDL lipid uptake, primary screen, ldlA[mSR-BI] cells, fluorescence, single point | inhibition, % at 12.5 µM | AID 488896, 2010 | ldlA[mSR-BI] CHO cells, DiI-HDL uptake fluorescence, 3 h | 320,000 compounds, 0.96% hits;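 active = mean replicate inhibition of at least 70% and a set share of replicates each scoring 70 or more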;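 also: 0% = median of neutral control wells and 100% = median of positive control wells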
PKA-R2B activ = activators of PKA-R2B holoenzyme, primary screen, biochemical, fluorescence polarization, Cy5-IP20, human; 340,000 compounds, 0.079% hits; activation, % at 11.4 µM; AID 504700, 2011; PKA-R2B holoenzyme dissociation; R2B truncated from residue 108, S112A mutant; 0% DMSO only, 100% 113 µM cGMP;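 active = activation above a cutoff set at the mean over all compounds plus 3 SD, cut at about 18% in these data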;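 also: higher means more holoenzyme dissociation and a rise in polarization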
SR-BI DiI-HDL act = activators of SR-BI mediated DiI-HDL uptake, primary screen, ldlA[mSR-BI] CHO cells, DiI fluorescence; 3 h; 100 = double the neutral-control signal; activation, % at 12.5 µM; 320,000 compounds, 0.096% hits;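 active = mean replicate activation of at least 60% and every replicate at or above 60%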;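 also: 0% = median plate neutral-control signal and 100% = twice that signal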
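system = CHO ldlA[mSR-BI] cells, LDL receptor-null, SR-BI overexpressing | medium = Ham's F12 with 0.5% BSA, HEPES 25 mM, pH 7.4 | probe or stimulus = DiI-HDL 10 µg/mL | compound dosing = single-point compound dose | incubation = compound exposure 3 h, 37 °C | technique = DiI fluorescence, bottom read | read-out = cell-associated DiI fluorescence as measure of HDL uptake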
PKA-R1A act = activators of PKA-R1A holoenzyme, primary screen, biochemical, fluorescence polarization, Cy5-IP20, bovine R1A, mouse PKAc. PKA-R1A dissociation; scaled: DMSO 0%, 113 µM cGMP 100%. cAMP-dependent protein kinase type I-alpha regulatory subunit (Bos taurus) + …. activation, % at 11.4 µM. 340,000 compounds, 0.083% hits;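 active = percent activation above the mean of all tested compounds plus 3 SD, cut at about 19% in these data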;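 also: higher means more PKAc released from R1A so a rise in polarization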
dFosB activator = activators of delta FosB homodimer, primary screen, biochemical, fluorescence polarization, TAMRA-CDK5 oligo, single point; purified delta FosB; percent of positive-control signal above neutral wells; activation, % at 25 µM; 340,000 compounds, 0.99% hits; AID 493131, 2011;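 active = mean activation above about 17%, with every replicate also reaching it, limit read from the data, passing the limit was not always enough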
CDK5 p35 inh = inhibitors of human CDK5/p35 kinase, primary screen, biochemical, single concentration; Cyclin-dependent kinase 5 (Homo sapiens) + Cyclin-dependent kinase 5 activator 1 (Homo …; Recombinant CDK5/p35, ADP-Glo luminescence, 60 min; inhibition, % at 10 µM; 330,000 compounds, 0.01% hits; AID 488839, 2010;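 active = highest replicate inhibition of at least 50% and at least 75% of replicates reaching 50%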;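 also: plate controls were DMSO neutral control for no effect and GW8510 at 10 µM for full effect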
Target sequence (Q00535 whole entry, looked up): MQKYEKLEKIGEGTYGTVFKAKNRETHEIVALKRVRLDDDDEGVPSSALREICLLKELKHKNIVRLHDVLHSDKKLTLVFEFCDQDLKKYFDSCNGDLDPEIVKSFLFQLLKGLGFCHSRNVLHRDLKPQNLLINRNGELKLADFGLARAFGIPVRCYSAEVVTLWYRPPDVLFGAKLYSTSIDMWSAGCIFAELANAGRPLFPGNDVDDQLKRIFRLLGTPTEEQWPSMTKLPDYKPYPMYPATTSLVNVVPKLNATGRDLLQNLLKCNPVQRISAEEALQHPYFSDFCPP
Target sequence (Q15078 whole entry, looked up): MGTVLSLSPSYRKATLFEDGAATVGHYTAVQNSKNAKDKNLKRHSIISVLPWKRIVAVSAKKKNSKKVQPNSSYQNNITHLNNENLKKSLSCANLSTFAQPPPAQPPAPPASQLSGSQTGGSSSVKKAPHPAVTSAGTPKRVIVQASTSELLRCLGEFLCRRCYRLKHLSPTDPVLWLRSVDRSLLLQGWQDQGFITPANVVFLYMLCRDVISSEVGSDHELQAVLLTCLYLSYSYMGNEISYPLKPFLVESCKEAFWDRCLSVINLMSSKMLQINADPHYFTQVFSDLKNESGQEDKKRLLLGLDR
Numbers without * were called inactive; nt = no result given. Most compounds without a hit are left out; they make up all but 2.1% or so of the library.

SMILES	SR-BI HDL uptake	PKA-R2B activ	SR-BI DiI-HDL act	PKA-R1A act	dFosB activator	CDK5 p35 inh
O=C(Cn1ccc(NC(=O)OCc2ccccc2)nc1=O)NCc1ccc2[nH]ccc2c1	21	6	-21	-13	3	-4
COc1ccccc1C1CC(c2ccccc2)=NN1S(=O)(=O)c1ccccc1 (stereo not drawn)	10	5	-10	-12	-7	-1
CC(C)(C)N1C(=O)c2ccc(C(=O)Nc3ccc(-c4nc5ccccc5[nH]4)cc3)cc2C1=O	-15	7	15	-2	-2	-1
COc1ccc(/C=N/NC(=O)c2cc(-c3ccccc3OC)nc3ccccc23)cc1COC(C)=O	4	-11	-4	-21	-2	0
Fc1ccc(-c2cc3nc(-c4ccccc4)cc(N4CCN(CCN5CCOCC5)CC4)n3n2)cc1	-6	-10	6	-4	20*	0
O=C(Cc1c(Cl)cccc1Cl)N1CCN(S(=O)(=O)c2cccs2)CC1	7	7	-7	2	-10	-1
Cc1nc2cc(N3CCOCC3)c(NC(=O)C3CC3)cc2c(=O)n1Cc1ccccc1	-4	-15	4	-4	-3	-1
Cc1noc(C)c1S(=O)(=O)Nc1ccc2c(c1)C(=O)N([C@@H](C)CO)C[C@H](C)[C@@H](CN(C)Cc1ccc(C(F)(F)F)cc1)OCCCC[C@H](C)O2	nt	-7	nt	-15	nt	nt
COc1ccc(CN(C)C(=O)c2ccccc2Sc2ccccc2C#N)c(OC)c1	34	-2	-34	-8	-14	1
CCN(CC)c1ccc(/C=N/N2CCN(c3ccccc3OC)CC2)cc1	81*	-4	-81	6	-4	-9
CC1CCCCN1CCNC(=O)c1ccc2c(=O)n(Cc3ccc(Cl)cc3)c(=S)[nH]c2c1 (stereo not drawn)	-1	1	1	-4	-52	0
COc1ccc(CNC(=O)c2cc(=O)c3cc(C)ccc3o2)cc1	-5	-6	5	-17	17*	0
COc1ccc(CC(=O)Nc2cccc(-c3nnc(-c4ccccc4)o3)c2)cc1OC	45	-10	-45	-2	-6	0
COc1cc(OC)cc(-c2c(-c3ccc(F)cc3)c3cc(-c4cnc(OC)nc4)ccc3n2C)c1	18	-4	-18	1	12	1
CCN(CC)C(=O)Cn1c(=O)n(-c2ccc(CC(=O)NCc3ccccc3)cc2)c(=O)c2sccc21	nt	-4	nt	10	-11	0
Cc1ccc(-c2[nH]nc(N)c2N=Nc2ccccc2C)cc1	76*	-3	-76	-1	3	0
COc1ccc(/C=C/C(=O)OCC(=O)c2ccc(S(=O)(=O)N3CCCCC3)cc2)cc1OC	50	0	-50	1	84*	0
CCc1cccc(C)c1NC(=S)NCC1CCN(c2ccc(OC)cc2)C1 (stereo not drawn)	83*	-1	-83	2	-4	-9
O=C(CSc1nnnn1C1CC1)Nc1ccc(S(=O)(=O)N2CCOCC2)cc1	-22	3	22	-4	1	-2
COc1ccc2c(c1)cc(C(=O)N/N=C/c1c(O)c(C(=O)O)cc3ccccc13)n2C	86*	3	-86	-8	-24	1
CCOC(=O)N1CCN(S(=O)(=O)c2ccc(C(=O)NNc3nc4cc(C)cc(C)c4s3)cc2)CC1	121*	5	-121	-2	-7	0
COc1ccc(Cl)cc1Nc1nc(-c2sc(NC(=O)C(C)(C)C)nc2C)cs1	47	-12	-47	-16	-7	-1
COc1ccc(Nc2nc(NCc3ccco3)nc(N/N=C/c3ccc(O)cc3)n2)cc1	42	0	-42	-6	42*	-5
Cc1c(NC(=O)c2cc3nc(-c4ccc(Cl)cc4)cc(C(F)(F)F)n3n2)c(=O)n(-c2ccccc2)n1C	70*	5	-70	8	-2	-1
CC1CCN(c2nc(-c3ccncc3)nc3ccccc23)CC1	80*	-5	-80	12	-31	0
SMILES	SR-BI HDL uptake	PKA-R2B activ	SR-BI DiI-HDL act	PKA-R1A act	dFosB activator	CDK5 p35 inh
Cc1noc(C)c1NC(=O)Nc1cccc2c1O[C@H](CN(C)C(=O)Nc1ccc(C(F)(F)F)cc1)[C@@H](C)CN([C@H](C)CO)C2=O	79*	-8	-79	0	0	-1
Cc1oc(-c2ccccc2F)nc1CSCC(=O)NC1CCC(C)CC1 (stereo not drawn)	6	-10	-6	-7	-11	-2
CC(=NNC(=S)N1CC2CCC(CC2)C1)c1ccncn1	34	3	-34	-6	-2	0
COc1ccc(C(=O)Nn2c(SCC(=O)NC3CCCCC3)nc3ccccc3c2=O)cc1	-7	-7	7	-6	-6	3
CCCOc1ccc(Br)cc1/C=N/NC(=O)c1cc(OC)c(OC)c(OC)c1	76*	-6	-76	-2	-7	1
CSCCC(NC(=O)c1ccco1)C(=O)N1CCN(C(c2ccccc2)c2ccccc2)CC1 (stereo not drawn)	-1	2	1	-12	-8	0
COc1ccc(-c2csc(C3=C(O)CN(C(C)C)C3=N)n2)cc1OC	84*	3	-84	8	-11	-8
O=C(CCS(=O)(=O)c1ccc(Br)cc1)NC1CCCCCC1	-27	-10	27	-12	-2	0
Cc1ccc(S(=O)(=O)N2CCOCC2)cc1NC(=O)COC(=O)/C=C/c1ccc(F)cc1	8	-6	-8	8	81*	-1
COc1cc(OC)cc(-c2cc3ccc(OC)cc3cn2)c1	90*	-9	-90	-13	-5	2
Cc1cc(C)c2c(CC(=O)NC(C)C)coc2c1	-7	9	7	14	-2	-1
CN1CCN(Cc2c(C(=O)N/N=C/c3cccc(Br)c3)nnn2-c2nonc2N)CC1	-19	-4	19	-9	-12	2
COc1cc(NC(C)CCCNC(C)C)c2ncccc2c1OC (stereo not drawn)	45	10	-45	0	-8	2
COc1cc2ccccc2cc1C(=O)NC1CCC(C)CC1 (stereo not drawn)	71*	-10	-71	-1	-9	-2
N#C/C(=C(/O)CCl)c1nc(-c2ccccc2)cs1	nt	4	nt	3	-11	2
CCCOc1ccc(-c2c(C(=O)N/N=C/c3cccs3)nnn2-c2nonc2N)cc1	73*	-9	-73	-8	5	-1
